The values that follow come from ChEMBL document CHEMBL4033789, “Discovery of a New Four-Leaf Clover-Like Ligand as a Potent c-MYC Transcription Inhibitor Specifically Targeting the Promoter G-Quadruplex” (J Med Chem, 2018).

In data set [1] the test system is HeLa. Description: Cytotoxicity against human HeLa cells assessed as reduction in cell viability after 24 hrs by MTT assay. Type of data set: functional, cell-based. In short, it runs like this: (§1)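 Cells seeded at 5.0×10^3 per well, exposed to compound for 24 h; MTT (2.5 mg/mL) added for 4 h, formazan dissolved in DMSO, OD read at 570 nm. Triplicate; IC50 from curves of mean OD against concentration.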

Data set [2] is described as follows: Cytotoxicity against mouse primary mesangial cells assessed as reduction in cell viability after 24 hrs by MTT assay. Type of data set: cell-based. The essentials: as §1
(In general: Tetrazolium dyes change colour on reduction, which living cells bring about.)

Data set [3] has as its system Huh-7. The experiment in a line: Cytotoxicity against human Huh7 cells assessed as reduction in cell viability after 24 hrs by MTT assay. In kind it is functional, cell-based. Particulars: Huh-7, 24 h. The essentials:
as §1

Data set [4] has as its system BJ. The experiment in a line: Cytotoxicity against human BJ cells assessed as reduction in cell viability after 24 hrs by MTT assay. In kind it is cell-based. The essentials:
as §1

Data set [5] concerns SiHa. Description: Cytotoxicity against human SiHa cells assessed as reduction in cell viability after 24 hrs by MTT assay. In kind it is functional, cell-based. The essentials:
as §1

The test system of data set [6] is A-375. The experiment in a line: Cytotoxicity against human A375 cells assessed as reduction in cell viability after 24 hrs by MTT assay. In kind it is functional, cell-based. Particulars: A-375, 24 h. In short, it runs like this:
as §1

Data set [7] has as its system Mus musculus. The experiment in a line: Toxicity in nude BALB/c mouse xenografted with human SiHa cells assessed as viscera weight reduction at 1 mg/kg, ip administered every other day for 24 days. Type of data set: organism-based. As to conditions: in vivo, 576 h. The essentials: (§2)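 BALB/c nude mice, 5 weeks old, implanted subcutaneously in right flank with 1×10^7 SiHa cells; at ~50 mm3 tumor, 10 per group dosed ip every other day for 24 days, saline control; body weight measured daily, viscera weighed at sacrifice; mean ± SEM, Student's t test versus saline.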
A general note: A xenograft is tissue or cells of one species grown in another, often human tumour cells in immunodeficient mice.

The test system of data set [8] is SiHa. The experiment in a line: Antitumor activity against human SiHa cells xenografted in nude BALB/c mouse assessed as tumor growth inhibition at 1 mg/kg, ip administered every other day for 24 days. In kind it is functional, organism-based. The essentials: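 BALB/c nude mice (5 weeks old) given 1×10^7 SiHa cells subcutaneously in right flank; at ~50 mm3 tumor volume, randomized (10 per group) and dosed intraperitoneally every other day for 24 days; controls got equal-volume saline. Caliper volume as 1/2 × length × width2; tumors weighed at end; inhibition rate = (1 − mean treated tumor weight/mean control tumor weight) × 100%.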

The test system of data set [9] is Mus musculus. Description: In vivo stabilization of c-Myc G-quadruplex DNA in human SiHa cells xenografted in nude BALB/c mouse assessed as decrease in c-Myc expression at 1 mg/kg, ip administered every other day for 24 days by immunohistochemistry. Type of data set: functional, organism-based.
The subject of data set [10] is Mus musculus. The experiment in a line: Toxicity in nude BALB/c mouse xenografted with human SiHa cells assessed as body weight reduction at 1 mg/kg, ip administered every other day for 24 days. In kind it is organism-based. Particulars: in vivo, 576 h. In short, it runs like this:
as §2

A short description of data set [11]: Binding affinity to 1 uM hybrid telomeric htg22 G-quadruplex DNA (unknown origin) at 1 uM after 1 min by fluorescence spectroscopic analysis. In kind it is ADME. In short, it runs like this:
(§3)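 Fluorescence emission spectra of 1 µM compound mixed with 1 µM pre-annealed oligonucleotide (G-quadruplexes folded in 100 mM KCl by heating to 95 °C for 5 min, slow cooling), in Tris-HCl buffer.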

The nature of data set [12]: Binding affinity to 1 uM antiparallel HRAS G-quadruplex DNA (unknown origin) at 1 uM after 1 min by fluorescence spectroscopic analysis. In kind it is ADME. In short, it runs like this: as §3
The nature of data set [13]: Binding affinity to 1 uM i-motif DNA (unknown origin) at 1 uM after 1 min by fluorescence spectroscopic analysis.
Data set [14] can be described thus: Binding affinity to 1 uM c-MYC promoter G-quadruplex pu22 DNA (unknown origin) at 1 uM after 1 min by fluorescence spectroscopic analysis. In short, it runs like this: as §3
Data set [15] is described as follows: Binding affinity to 1 uM G-triplex DNA (unknown origin) at 1 uM after 1 min by fluorescence spectroscopic analysis.

Activity calls are given as the source filed them. The rule behind the calls is not given here.

As usually defined, the IC50 is the concentration at which inhibition is half-maximal. Regarding `CCn1c2ccccc2c2cc(-c3nc(-c4ccc(N5CCN(C)CC5)cc4)c(-c4ccc(N5CCN(C)CC5)cc4)[nH]3)ccc21`, the IC50 in data set [1] is 2.5 µM; in [2], 3.1 µM; in [3], 2.7 µM; in data set [4], 2.8 µM; in data set [5] it was 2.3 µM; in data set [6], 2.3 µM.
On to `COc1cccc2c1C(=O)c1c(O)c3c(c(O)c1C2=O)C[C@@](O)(C(=O)CO)C[C@@H]3O[C@H]1C[C@H](N)[C@H](O)[C@H](C)O1` [DOXORUBICIN], for which the Activity result in data set [7] and in data set [10] was “Toxic” in each case. Besides, the TGI result in [8] was “Active”. Besides, the result in data set [9] was Active.
For the compound `CCn1c2ccccc2c2cc(-c3nc(-c4ccc(N5CCN(C)CC5)cc4)c(-c4ccc(F)cc4)[nH]3)ccc21`, the IC50 was determined as 15.3 µM in data set [1]; 17.3 µM in data set [2]; 12.4 µM in data set [3]; 13.9 µM in data set [4]; 30.1 µM in [5]; 7.4 µM in data set [6]. Also, the Activity entry in [11] and in data set [12] was “Not Active” throughout. Besides, the result in [13] and in data set [15] was inactive. Moreover, the result in [14] was Active.
For `CCn1c2ccccc2c2cc(-c3nc(-c4ccc(F)cc4)c(-c4ccc(F)cc4)[nH]3)ccc21`, the IC50 in [1], in [2], in [3], in [4], in data set [5] and in [6] was over 80 µM each time. The result in data set [14] was Active.
For `CCn1c2ccccc2c2cc(-c3nc(-c4ccc(F)cc4)c(-c4ccc(F)cc4)n3-c3ccc(OC)cc3)ccc21`, the IC50 in [1], in data set [2], in data set [3], in [4], in [5] and in data set [6] was over 80 µM in each case. The Activity entry in data set [11] and in data set [12] was “Not Active” in each case. Also, the outcome in data set [14] was inactive.
